Results as given in ChEMBL document CHEMBL4017510, “Nitazoxanide Analogs Require Nitroreduction for Antimicrobial Activity in Mycobacterium smegmatis” (J Med Chem, 2017).
pIC50: −log10 of the molar value. Values after ≈ are worked out from the molar mass of the structure shown. Active and inactive are the calls of the source.

What was measured:
[1] = tested on: Pseudomonas aeruginosa; assay: Antibacterial activity against Pseudomonas aeruginosa by resazurin microdilution assay; assay type: functional
How it was run: (§1)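 Clinical isolates were grown at 37 °C in Mueller−Hinton broth. Two-fold dilutions were made in 96-well plates and inoculated with about 1 × 10^3 UFC per well. Growth controls (no antibiotic) and medium controls (no bacteria) were included. Resazurin was added to 0.003% final. MIC was the lowest concentration that prevented the blue-to-pink color change.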

[2] = tested on: Mycolicibacterium aurum; assay: Antibacterial activity against Mycobacterium aurum after overnight incubation by resazurin microdilution assay; assay type: functional
How it was run: (§2)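 Mycobacteria were cultured in Middlebrook 7H9 with ADC and glycerol, at 32 °C for M. marinum (4 days) or with overnight incubation for M. aurum. Resazurin microdilution used 2-fold dilutions and about 1 × 10^3 UFC per well, with growth and medium controls. Resazurin 0.003% final. MIC defined as the lowest concentration preventing the blue-to-pink change.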

[3] = tested on: Mycolicibacterium smegmatis; assay: Antibacterial activity against Mycobacterium smegmatis harboring 126E6 mutant measured after 24 hrs by resazurin microdilution assay; assay type: functional
How it was run: (§3)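 Two-fold drug dilutions in 96-well plates with species-appropriate medium. Each well receives an inoculum of about 1 × 10^3 UFC. Each plate has a no-drug growth control and a no-bacteria medium control. Resazurin is added to 0.003% final. Incubation time and temperature vary by species. MIC is the lowest concentration preventing the blue-to-pink (resorufin) colour change.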

[4] = tested on: Mycobacterium avium; assay: Antibacterial activity against Mycobacterium avium after 7 days by resazurin microdilution assay; assay type: functional; settings: 168 h; how it was run: as §3
[5] = tested on: Mycobacterium tuberculosis; assay: Antibacterial activity against Mycobacterium tuberculosis H37Rv after 7 days by resazurin microdilution assay; assay type: functional; settings: 168 h; how it was run: as §3
[6] = tested on: Staphylococcus aureus; assay: Antibacterial activity against Staphylococcus aureus by resazurin microdilution assay; assay type: functional; how it was run: as §1
[7] = tested on: Klebsiella aerogenes; assay: Antibacterial activity against Enterobacter aerogenes by resazurin microdilution assay; assay type: functional; how it was run: as §1
[8] = tested on: Streptococcus agalactiae; assay: Antibacterial activity against Streptococcus agalactiae NEM316 by resazurin microdilution assay; assay type: functional
How it was run: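 S. agalactiae NEM316 in Todd−Hewitt broth at 37 °C. Compounds were tested as 2-fold dilutions in 96 wells with an inoculum of about 1 × 10^3 UFC per well. Controls without antibiotic or without bacteria were included. Resazurin 0.003% final. MIC was the lowest concentration preventing the color change from blue to pink.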

[9] = tested on: Mycobacterium marinum; assay: Antibacterial activity against Mycobacterium marinum after 4 days by resazurin microdilution assay; assay type: functional; settings: 96 h; how it was run: as §2
[10] = tested on: Klebsiella pneumoniae; assay: Antibacterial activity against Klebsiella pneumoniae by resazurin microdilution assay; assay type: functional; how it was run: as §1
[11] = tested on: Mycolicibacterium smegmatis; assay: Antibacterial activity against Mycobacterium smegmatis MC2 155 by resazurin microdilution assay; assay type: functional; settings: str. MC2 155; how it was run: as §3
[12] = tested on: Mycolicibacterium aurum; assay: Growth inhibition of Mycobacterium aurum at 0.4 uM after overnight incubation by resazurin microdilution assay relative to control; assay type: functional; settings: read-out: GI
How it was run: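 Single-concentration screen at 0.15 μg/mL (average 0.4 μM). M. aurum (20-fold dilution of an OD600 0.2–0.3 culture) was grown in 7H9 with 0.1% casitone, 0.5% glycerol, OADC and 0.002% resazurin for 18 h at 37 °C. Read-out was ΔOD (OD570 − OD604). Percent viability was normalized to DMSO (100%) and kanamycin (0%) controls.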

[13] = tested on: Escherichia coli; assay: Antibacterial activity against Escherichia coli after 6 hrs by resazurin microdilution assay; assay type: functional
How it was run: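 Clinical isolate of E. coli in Mueller−Hinton broth at 37 °C, 6 h incubation. Two-fold dilution series in 96-well plates with about 1 × 10^3 UFC per well. Growth and medium-only controls were run. Resazurin at 0.003% final. MIC taken as the lowest concentration blocking reduction of resazurin (blue) to resorufin (pink).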

[14] = tested on: Vero; assay: Cytotoxicity against African green monkey Vero cells; assay type: cell-based; settings: Chlorocebus sabaeus
[15] = Drug metabolism in Mycobacterium smegmatis 126E6 assessed as NfnB-mediated hydroxyl […] formation after 3 hrs by LC-MS/MS analysis; assay type: ADME; settings: mycolicibacterium smegmatis
How it was run: (§4)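 M. smegmatis wild type or transposon mutant 126E6 was grown in 7H9 to OD600 0.6 at 37 °C. 5 mL aliquots received 0.3 mg of compound or none and were incubated 3 h. Cultures were sonicated, cleared and filtered (0.45 μm), then mixed with acetonitrile/methanol/water. Analysis was aqueous normal-phase LC with ESI QTOF, reported as ion counts per mL, including the hydroxylamine intermediate (m/z 372.0012).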

[16] = tested on: Mycolicibacterium smegmatis; assay: Drug metabolism in Mycobacterium smegmatis assessed as hydroxyl […] formation after 3 hrs by LC-MS/MS analysis; assay type: ADME; how it was run: as §4
[17] = tested on: Mycolicibacterium smegmatis; assay: Antibacterial activity against Mycobacterium smegmatis harboring 126E6 mutant at 51.6 uM measured after 24 hrs by resazurin microdilution assay; assay type: functional
How it was run: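 Hypersensitivity screen of the M. smegmatis Tn611 transposon mutant collection. Wells receive 2 μL from each mutant in Middlebrook 7H9 with ADC, 0.05% Tween 80, kanamycin and PANTA, with compound at 20 μg/mL final. Drug-free plates serve as growth controls. Plates are incubated 48 h at 37 °C, with resazurin (0.003% final) added at 24 h. Clones failing to grow are scored.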

Row | Compound | MIC [1] | MIC [2] | MIC [3] | MIC [4] | MIC [5] | MIC [6] | MIC [7] | MIC [8] | MIC [9] | MIC [10] | MIC [11] | inhibition of growth at 0.4 µM [12] | MIC [13] | pIC50 [14] | Drug metabolism [15] | Drug metabolism [16] | Activity [17]
1 | O=C(Nc1ncc([N+](=O)[O-])s1)c1ccccc1OC(F)(F)F | 93.6 µM (≈ 31.2 µg/mL) | 4.65 µM (≈ 1.55 µg/mL) | 19.6 µM (≈ 6.53 µg/mL) | 11.7 µM (≈ 3.9 µg/mL) | 75 µM (≈ 25 µg/mL) | 48.8 µM (≈ 16.3 µg/mL) | > 93.6 µM | > 93.6 µM | 9 µM (≈ 3 µg/mL) | > 93.6 µM | 75 µM (≈ 25 µg/mL) | > 40% | > 93.6 µM |  |  |  | 
2 | CCCOc1ccc(C(=O)Nc2ncc([N+](=O)[O-])s2)cc1Br | > 129 µM | 1 µM (≈ 0.386 µg/mL) | 10.1 µM (≈ 3.9 µg/mL) | 77.7 µM (≈ 30 µg/mL) | 77.6 µM (≈ 30 µg/mL) | 2.33 µM (≈ 0.9 µg/mL) | > 129 µM | > 129 µM | 4.03 µM (≈ 1.56 µg/mL) | > 129 µM | > 129 µM | > 40% | > 129 µM | < 4.00 | Metabolite_Detected | Metabolite_Notdetected | Active
3 | O=C(Nc1ncc([N+](=O)[O-])s1)c1ccc(Cl)cc1Cl | 93 µM (≈ 29.6 µg/mL) | 2.45 µM (≈ 0.779 µg/mL) | 18.6 µM (≈ 5.92 µg/mL) | 46.6 µM (≈ 14.8 µg/mL) | 78.5 µM (≈ 25 µg/mL) | 6.2 µM (≈ 1.97 µg/mL) | > 93 µM | > 93 µM | 18.8 µM (≈ 5.98 µg/mL) | > 93 µM | 78.5 µM (≈ 25 µg/mL) | > 40% | > 93 µM | < 4.00 |  |  | 
